Assay outcomes as filed in PubChem.
The list is not random: actives were taken first. Their share in the collection is about 5.8%.
Tcruzi prolif – T. cruzi intracellular proliferation inhibitors, primary screen, cell-based, beta-gal Tulahuen parasites, NIH3T3 host, luminescence; inhibition, % at 8.34 µM; AID 624255, 2012; actives 5.9% (n = 77,000); T. cruzi beta-gal in NIH3T3, GalScreen luminescence, 90 h;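 active = mean inhibition above about 93%, with at least 55% of replicates each passing it, limit read from the data, passing the limit was not always enough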
IDH1 mut inh – inhibitors of IDH1 R132H reductase, primary screen, biochemical, plate reader, single point | Isocitrate dehydrogenase [NADP] cytoplasmic (Homo sapiens), O75874 | diaphorase/resazurin fluorescence, 60 min | inhibition, % at 10 µM | actives 0.18% (n = 70,000); in the data active = inhibition above about 34%;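 also: 0% = DMSO and 100% = no enzyme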
Target sequence (O75874 whole entry R132H): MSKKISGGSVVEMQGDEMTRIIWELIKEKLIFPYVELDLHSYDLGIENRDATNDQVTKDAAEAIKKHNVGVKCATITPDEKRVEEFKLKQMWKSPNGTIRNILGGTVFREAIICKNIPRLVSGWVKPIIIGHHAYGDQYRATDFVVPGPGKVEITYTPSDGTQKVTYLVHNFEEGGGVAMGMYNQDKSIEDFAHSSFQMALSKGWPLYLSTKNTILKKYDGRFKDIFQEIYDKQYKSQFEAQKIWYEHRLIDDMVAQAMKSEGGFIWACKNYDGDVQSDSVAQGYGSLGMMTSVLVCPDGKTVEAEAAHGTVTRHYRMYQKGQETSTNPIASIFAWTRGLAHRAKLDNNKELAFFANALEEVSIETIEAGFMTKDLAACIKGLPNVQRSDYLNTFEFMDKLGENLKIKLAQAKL
Pf Dd2 growth – P. falciparum Dd2 growth inhibitors, primary screen, SYBR Green fluorescence, single dose replicates; 72 h; stronger effect = lower value; activity change, % at 10 µM; actives 2.3% (n = 94,000); AID 1159554, 2015; in the data active = activity change below about -80%
KDM4C inh – inhibitors of GASC-1 (KDM4C) histone demethylase, primary screen, biochemical, single concentration HTS; GST-KDM4C 2-372, H3K9me3 peptide, LANCE TR-FRET; AID 720574, 2013; actives 0.15% (n = 96,000); inhibition, % at 12.5 µM; Lysine-specific demethylase 4C (Homo sapiens), Q9H3R0;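 active = mean replicate inhibition above about 25%, with at least 55% of replicates also reaching it, limit read from the data, passing the limit was not always enough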
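material = GST-tagged GASC-1 (JMJD2C) catalytic fragment, aa 2-372 | amount = enzyme final amount 10 nM | medium = HEPES buffer, pH 7.5, plus ascorbate | also added = H3K9me3 peptide substrate, Fe(II), 2-oxoglutarate | dosing = single dose | times = 30 min demethylation and 1 h detection at room temperature | detection = LANCE TR-FRET | read-out basis = Fall in 671/618 emission ratio as inhibition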
An asterisk follows results filed as active; ? = inconclusive; nt = not tested or not shown.

SMILES	Tcruzi prolif	IDH1 mut inh	Pf Dd2 growth	KDM4C inh
C[C@@H]1CCCCO[C@H](CN(C)Cc2ccc(Cl)c(Cl)c2)[C@@H](C)CN([C@@H](C)CO)C(=O)c2cc(NC(=O)Cc3ccccc3)ccc2O1	75	1	-86*	-1
COc1ccc2c3c([nH]c2c1)[C@H](CO)N(C(=O)Nc1ccc(F)cc1)CC31CCN(C(=O)Nc2ccc3c(c2)OCO3)CC1	nt	nt	-86*	0
CCS(=O)(=O)N1CCCCN2[C@H](C1)[C@@H](c1ccc(C#Cc3ccccc3OC)cc1)[C@@H]2CO	86	nt	-82*	-4
C[C@@H]1CCCCO[C@@H](CN(C)S(=O)(=O)c2ccc(F)cc2)[C@H](C)CN([C@@H](C)CO)C(=O)c2cc(NC(=O)Nc3ccc4c(c3)OCO4)ccc2O1	24	nt	-19	0
C[C@H](CO)N1C[C@H](C)[C@H](CN(C)S(=O)(=O)c2ccccc2)Oc2ccc(NC(=O)Cc3cn(C)c4ccccc34)cc2C1=O	71	nt	-93*	nt
COc1cccc(C#Cc2ccc3c(c2)O[C@@H](CN(C)C(=O)c2ccccn2)[C@H](C)CN([C@@H](C)CO)S3(=O)=O)c1	?	0	-84*	-3
C[C@@H]1CN([C@H](C)CO)C(=O)c2cc(/C=C/c3ccccc3)cnc2O[C@@H]1CN(C)S(=O)(=O)c1ccccc1F	84	2	-41	-4
CS(=O)(=O)N(CC(=O)Nc1ccc(F)c(F)c1)c1ccc(Br)cc1	nt	0	nt	nt
COc1ccccc1-n1c(CSc2nc3cc(C(=O)N4CCCC4)ccc3s2)nc2ccccc2c1=O	nt	0	nt	nt
COc1ccc(CN(C)C[C@@H]2OCCCC[C@@H](C)Oc3ccc(NC(=O)Nc4cccc5ccccc45)cc3C(=O)N([C@@H](C)CO)C[C@@H]2C)cc1	94	0	-32	-1
C[C@H]1CN([C@@H](C)CO)C(=O)c2cc(NC(=O)Nc3ccc(C(F)(F)F)cc3)ccc2O[C@@H]1CN(C)Cc1ccc(C(=O)Nc2ccccc2N)cc1	-97	0	-93*	0
CC(C)CC#Cc1cnc2c(c1)C(=O)N([C@H](C)CO)C[C@@H](C)[C@@H](CN(C)Cc1ccc(F)cc1)O2	86	0	-34	-2
COc1ccc([N+](=O)[O-])cc1CSc1nnc(-c2ccccc2)n1-c1ccccc1	nt	0	nt	nt
C[C@H](CO)N1C[C@H](C)[C@@H](CN(C)Cc2cccc(F)c2)Oc2ncc(C#CCN(C)C)cc2C1=O	-75	0	-31	3
Cc1cc(NS(=O)(=O)c2ccc(Nc3nc(-c4ccc(O)cc4)cs3)cc2)no1	nt	60*	nt	nt
C[C@H](CO)N1C[C@H](C)[C@@H](CN(C)Cc2ccc(-c3ccccc3)cc2)Oc2ccc(NC(=O)Nc3ccc(F)cc3)cc2C1=O	11	0	18	1
C[C@@H]1CN([C@H](C)CO)C(=O)c2cccc(NC(=O)c3ccc(-c4nccs4)cc3)c2O[C@H]1CN(C)Cc1ccc(C(=O)Nc2ccccc2N)cc1	72	0	-91*	-1
C[C@@H]1CN([C@H](C)CO)C(=O)c2cc(NC(=O)Nc3cccc4ccccc34)ccc2O[C@@H](C)CCCCO[C@H]1CN(C)Cc1ccc2c(c1)OCO2	76	-1	-87*	-1
O=C(C[C@H]1CC[C@H]2[C@@H](COC[C@@H](O)CN2S(=O)(=O)c2cccc(Cl)c2)O1)Nc1ccccc1	15	nt	7	0
C[C@H]1CN([C@@H](C)CO)C(=O)c2cccc(NC(=O)CCCCCC(=O)Nc3ccccc3N)c2O[C@@H]1CN(C)Cc1ccc(Oc2ccccc2)cc1	nt	0	-82*	0
C[C@H]1CN([C@@H](C)CO)C(=O)Cc2cc(NC(=O)C3CC3)ccc2O[C@@H]1CN(C)Cc1ccc(-c2ccccc2)cc1	92	3	-20	0
C[C@@H]1CN([C@H](C)CO)C(=O)CCCn2nncc2CO[C@H]1CN(C)Cc1ccc(-c2ccccc2)cc1	-53	nt	-21	1
C[C@@H]1CCCCO[C@@H](CN(C)C(=O)Nc2ccc(F)cc2)[C@@H](C)CN([C@@H](C)CO)C(=O)c2cc(NC(=O)Nc3ccc(C(F)(F)F)cc3)ccc2O1	nt	1	-88*	0
COc1ccccc1C#Cc1ccc([C@@H]2[C@@H](CO)N(C(=O)C3CCCC3)[C@H]2C#N)cc1	nt	nt	-88*	1
CC(C)NC(=O)Nc1ccc2c(c1)C(=O)N(C)[C@@H]1CC[C@H](CC(=O)NCC3CCCCC3)O[C@H]1CO2	-6	nt	5	0
